# Measurements reported in ChEMBL document CHEMBL1158804, “Lupane triterpenoids from Maytenus species” (J Nat Prod, 2005).
# Activity calls are given as the source filed them. The calls are words filed in the database; no cut-off is given here.
# Tests used:
# Pseudomonas aeruginosa = assay: Antibacterial activity against Pseudomonas aeruginosa AK 958 up to 40 ug/mL by broth microdilution method; type: functional, organism-based
# Summary of the method: (§1)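 Compounds are dissolved in DMSO. The minimal inhibitory concentration is estimated by broth microdilution.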
# Salmonella = assay: Antibacterial activity against Salmonella sp. CECT 456 up to 40 ug/mL by broth microdilution method; type: functional, organism-based; summary of the method: as §1
# Escherichia coli = assay: Antibacterial activity against Escherichia coli CECT 99 up to 40 ug/mL by broth microdilution method; type: functional, organism-based; summary of the method: as §1
# Bacillus subtilis = assay: Antibacterial activity against Bacillus subtilis CECT 39 up to 40 ug/mL by broth microdilution method; type: functional, organism-based; summary of the method: as §1
# Priestia megaterium = assay: Antibacterial activity against Bacillus megaterium CECT 44 up to 40 ug/mL by broth microdilution method; type: functional, organism-based; summary of the method: as §1
# Vero = assay: Cytotoxicity against african green monkey Vero cells after 48 hrs by MTT assay; type: cell-based; details: Chlorocebus sabaeus
# Summary of the method: (§2)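 Monolayers are cultured in DMEM with 5% fetal calf serum and 1% penicillin-streptomycin at 37 °C, 5% CO2 and 90% humidity. Exponentially growing cells (2 × 10^4 cells/well) are exposed to a range of compound concentrations for 48 h at 37 °C. Viability is read by colorimetric MTT reduction.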
# [1] = system: Staphylococcus saprophyticus; assay: Antibacterial activity against Staphylococcus saprophyticus CECT 235 up to 40 ug/mL by broth microdilution method; type: functional, organism-based; summary of the method: as §1
# [2] = system: Staphylococcus epidermidis; assay: Antibacterial activity against Staphylococcus epidermidis CECT 232 up to 40 ug/mL by broth microdilution method; type: functional, organism-based; summary of the method: as §1
# Bacillus pumilus = assay: Antibacterial activity against Bacillus pumilus CECT 29 up to 40 ug/mL by broth microdilution method; type: functional, organism-based; summary of the method: as §1
# Candida albicans = assay: Antifungal activity against Candida albicans UBC1 up to 40 ug/mL by broth microdilution method; type: functional, organism-based
# Summary of the method: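 The yeast is grown on Sabouraud agar at 37 °C. Compounds are dissolved in DMSO, and the minimal inhibitory concentration is estimated by broth microdilution.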
# Proteus mirabilis = assay: Antibacterial activity against Proteus mirabilis CECT170 up to 40 ug/mL by broth microdilution method; type: functional, organism-based; summary of the method: as §1
# HEp-2 = assay: Cytotoxicity against human Hep2 cells after 48 hrs by MTT assay; type: functional, cell-based; details: HEp-2, 48 h; summary of the method: as §2
# Staphylococcus aureus = assay: Antibacterial activity against Staphylococcus aureus ATCC 6538 up to 40 ug/mL by broth microdilution method; type: functional, organism-based; summary of the method: as §1
# HeLa = assay: Cytotoxicity against human HeLa cells after 48 hrs by MTT assay; type: functional, cell-based; summary of the method: as §2
# Bacillus cereus = assay: Antibacterial activity against Bacillus cereus CECT 496 up to 40 ug/mL by broth microdilution method; type: functional, organism-based; summary of the method: as §1
# [3] = system: Mycolicibacterium smegmatis; assay: Antibacterial activity against Mycobacterium smegmatis CECT 3032 up to 40 ug/mL by broth microdilution method; type: functional, organism-based; summary of the method: as §1
# Enterococcus faecalis = assay: Antibacterial activity against Enterococcus faecalis CECT 795 up to 40 ug/mL by broth microdilution method; type: functional, organism-based; summary of the method: as §1
Compound,Activity (Pseudomonas aeruginosa),Activity (Salmonella),Activity (Escherichia coli),Activity (Bacillus subtilis),Activity (Priestia megaterium),IC50 (Vero) [µg/mL],Activity [1],Activity [2],Activity (Bacillus pumilus),Activity (Candida albicans),Activity (Proteus mirabilis),IC50 (HEp-2) [µg/mL],Activity (Staphylococcus aureus),IC50 (HeLa) [µg/mL],Activity (Bacillus cereus),Activity [3],Activity (Enterococcus faecalis)
CC(C)[C@@H]1CC[C@]2(C)CC[C@]3(C)[C@@H](CC[C@@H]4[C@@]5(C)CC[C@H](OC(=O)/C=C/c6ccc(O)c(O)c6)C(C)(C)[C@@H]5CC[C@]43C)[C@@H]12,inactive,inactive,inactive,inactive,inactive,> 10,inactive,inactive,inactive,inactive,inactive,> 10,inactive,> 10,inactive,inactive,inactive
C=C(C)[C@@H]1CC[C@]2(CO)CC[C@]3(C)[C@H](CC[C@@H]4[C@@]5(C)CC[C@H](O)C(C)(C)[C@@H]5CC[C@]43C)[C@@H]12 [BETULIN],inactive,inactive,inactive,inactive,inactive,> 10,inactive,inactive,inactive,inactive,inactive,> 10,inactive,> 10,inactive,inactive,inactive
C=C(C)[C@@H]1CC[C@]2(C)CC[C@]3(C)[C@@H](CC[C@@H]4[C@@]5(C)[C@@H](O)C[C@@H](O)C(C)(C)[C@@H]5CC[C@]43C)[C@@H]12,inactive,inactive,inactive,inactive,inactive,> 10,inactive,inactive,inactive,inactive,inactive,> 10,inactive,> 10,inactive,inactive,inactive
C=C(C)[C@@H]1CC[C@]2(CO)CC[C@]3(C)[C@H](CC[C@@H]4[C@@]5(C)CC[C@H](O)C(C)(C)[C@@H]5[C@H](O)C[C@]43C)[C@@H]12,inactive,inactive,inactive,inactive,inactive,> 10,inactive,inactive,inactive,,inactive,> 10,inactive,> 10,inactive,inactive,inactive
C=C(C)[C@@H]1CC[C@]2(CO)CC[C@]3(C)[C@H](CC[C@@H]4[C@@]5(C)C=CC(=O)C(C)(C)[C@@H]5CC[C@]43C)[C@@H]12,inactive,inactive,inactive,inactive,inactive,> 10,inactive,inactive,inactive,,inactive,> 10,inactive,> 10,inactive,inactive,inactive
